Screening data: PubChem, several laboratories
A selection: hits, their analogues and other compounds. The true share with any hit is near 4.4%.
AHR activator: AHR activators, primary screen, cell-based, luminescence, luciferase reporter, human; AHR-responsive luciferase reporter cells; AID 2796, 2010; Aryl hydrocarbon receptor (Homo sapiens), P35869; activation, % at 5 µM; 320,000 compounds, 2.5% hits; in the data active = activation above about 47%
MsrA act: bovine MsrA enzyme activators, primary screen, biochemical, absorbance, HTS; Methionine sulfoxide reductase A (Bos taurus); purified bovine MsrA, absorbance read-out; activation, % at 10.6 µM; 360,000 compounds, 0.3% hits; in the data active = activation above about 7.5%
TbMetRS inhib: T. brucei MetRS inhibitors, primary screen, biochemical, luminescence; 360,000 compounds, 0.4% hits; purified T. brucei MetRS, ATP depletion, Kinase-Glo luminescence; inhibition, % at 11.9 µM; methionyl-tRNA synthetase (Trypanosoma brucei brucei);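 active = inhibition above a per-plate cutoff of the control wells' mean inhibition plus 3 SD, cut at about 5.5% in these data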
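Material – parasite MetRS enzyme · Medium – HEPES-MgCl2-KCl buffer plus DTT, spermine, BSA, pyrophosphatase · Reagent – ATP, methionine and E. coli bulk tRNA substrates · Times – 15 min enzyme-compound preincubation, 2 h reaction, 10 min detection, 25 °C · Measured by – luminescence of leftover ATP · Evaluation – percent inhibition relative to median high and low control wells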
m5-HT2A agonist: mouse Htr2a agonists via beta-arrestin recruitment, primary screen, cell-based, luminescence; CHO-K1 mHTR2A beta-arrestin complementation; percent of 30 µM serotonin response; activation, % at 7.6 µM; 360,000 compounds, 0.66% hits; AID 624169, 2012;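 active = activation above a run cutoff, the mean activation of all tested compounds plus 3 SD, cut at about 14% in these data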
MsrA inh: bovine MsrA enzyme inhibitors, primary screen, biochemical, absorbance, HTS; inhibition, % at 15.5 µM; 360,000 compounds, 0.75% hits; Methionine sulfoxide reductase A (Bos taurus); purified bovine MsrA, absorbance read-out
AI-2 QS mod: Vibrio harveyi AI-2 quorum sensing modulators, primary screen, JMH597 strain, luminescence/OD600 ratio | Vibrio harveyi JMH597 AI-2 luminescence/OD600 ratio, 9 h; hits give low values; strain lacks LuxN and CqsS sensors; 0 = neutral-control median | activity change, % at 7.5 µM | 300,000 compounds, 0.4% hits | AID 2094, 2009; in the data active = activity change below about -75%, passing the limit was not always enough;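 also: luminescence divided by OD600 gain over 9 h not by final OD600 alone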
MsrA conf: bovine MsrA inhibitors, retest, confirmation, biochemical, absorbance, HTS; shares compounds with MsrA inh; purified bovine MsrA, absorbance read-out; inhibition, % at 15.5 µM; 2,300 compounds, 41% hits; AID 651822, 2012;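 also: coupled to thioredoxin reductase with NADPH and selenocystamine and DMSO as substrate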
Hits are given with their value; n = inactive; x = not tested or not shown. Rule as the data show it, unless noted: active = inhibition above about 4.5%; inactive = the rest.

SMILES	AHR activator	MsrA act	TbMetRS inhib	m5-HT2A agonist	MsrA inh	AI-2 QS mod	MsrA conf
CSc1ccc(/C=C(\C(=O)O)c2ccc(S(=O)(=O)N3CCCCC3)s2)cc1	n	n	n	n	5.9	n	n
COc1ccccc1Nc1ncc(C(=O)N2CCC(C(N)=O)CC2)c2ccccc12	n	n	n	n	n	x	x
O=C(NCc1ccco1)/C(=C/C=C/c1ccccc1)NC(=O)c1ccco1	n	n	n	n	4.9	n	n
COC(=O)CSc1nc2sc3c(c2c(=O)n1-c1ccccc1)CCN(C)C3	n	n	n	n	4.7	n	n
CN(C)c1ccc(/C=N/NC(N)=S)cc1[N+](=O)[O-]	n	n	n	n	10.1	n	7.1
Oc1ccc(-c2cnc3ccccc3n2)cc1	n	n	n	n	n	n	x
Cc1ccccc1NC(=O)C(C)OC(=O)C1CCCO1 (centres undefined)	x	n	n	n	n	x	x
Cn1c(CC(=O)Nc2ccccc2F)nnc1SCC(=O)Nc1ccccc1Br	n	n	n	n	n	n	x
COc1ccc(/C=C/C(=O)Nc2ccccc2C(=O)O)cc1OC	n	n	n	n	5.2	n	5.4
COc1ccc(OC)c(Nc2c3ccccc3nc3ccccc23)c1	n	n	n	n	n	n	x
Cc1c(C(=O)N2CCOCC2)sc(NC(=O)c2ccc3c(c2)OCO3)c1C#N	n	n	n	n	5.0	n	n
O=C(NCc1ccccc1)Nc1cc(Cl)ccc1Cl	n	n	n	n	n	n	x
O=C(/C=C/c1cccs1)Nc1ccncc1	n	n	n	n	5.9	n	5.3
Cc1cc(=O)[nH]c(Nc2ccc(Cl)cc2)n1	n	n	n	n	n	n	x
CC(C)OC(=O)[C@@H](Cc1ccccc1)N[C@H](/C=C/c1ccccc1)[C@@H](O)Cc1ccccc1	x	x	x	x	n	x	x
CNC(=S)N1N=C(c2ccc(Br)cc2)CC1c1ccc(OC)cc1 (centres undefined)	n	n	n	n	5.7	n	n
COC(=O)/C=C1\S/C(=N/N=C/c2ccco2)NC1=O	n	n	n	n	4.7	n	n
COc1cc(/C=C/C(=O)NC(=O)c2ccccc2O)ccc1O	n	n	n	n	5.6	n	n
COc1ccc(-c2cc(CNc3nc4cc(-c5ccccc5C)sc4c(=O)n3C)on2)cc1	x	n	n	n	n	x	x
CC(=O)N(C(C)=O)S(=O)(=O)c1ccc(N=NN2CCCCC2)cc1	n	n	n	n	5.0	n	n
CSc1ccc(/C=C(/NC(=O)c2ccco2)C(=O)NCc2ccco2)cc1	x	n	n	n	6.3	n	n
O=C(NCc1ccco1)/C(=C\C=C\c1ccccc1)NC(=O)c1ccccc1Br	n	n	n	n	5.0	n	n
O=C(Nc1cccc2ccccc12)c1ccc2sc([C@H]3C[C@H](O)[C@@H](CO)O3)nc2c1	x	n	n	n	n	x	x
O=c1[nH]c(/C=C\c2cccs2)nc(O)c1[N+](=O)[O-]	n	n	n	n	5.3	n	n
Cc1cccc(NS(=O)(=O)c2cccc(C(=O)N3CCN(c4ccccn4)CC3)c2)c1	n	n	n	n	n	n	x
SMILES	AHR activator	MsrA act	TbMetRS inhib	m5-HT2A agonist	MsrA inh	AI-2 QS mod	MsrA conf
O=C(N/C=N/OCc1ccc(Cl)cc1Cl)NOCc1ncc(C(F)(F)F)cc1Cl	n	n	n	n	15	n	11
Cc1ccnc(NS(=O)(=O)c2ccc(NC(=O)/C=C/c3ccccc3)cc2)n1	n	n	n	n	n	n	x
C[C@@H]1CN([C@@H](C)CO)C(=O)CCCn2nncc2CO[C@@H]1CN(C)C(=O)C1CC1	x	x	x	x	n	x	x
Cc1[nH]c2ccccc2c1C(C#N)(C#N)C1C(=O)c2ccccc2C1=O	n	n	n	n	46.8	n	46.4
Nc1cccc(CP(=O)(c2ccccc2)c2ccccc2)c1	n	n	n	n	n	x	x
CCc1cc(C(=O)O)c(NC(=O)/C=C/c2ccc(OC)c(OC)c2)s1	n	n	n	n	5.6	n	4.9
